Among the data in ChEMBL document CHEMBL1777776, “Identification of 2-mercaptohexanoic acids as dual inhibitors of 5-lipoxygenase and microsomal prostaglandin E₂ synthase-1” (Bioorg Med Chem, 2011) are Activity, IC50 and inhibition values, retold here.

Calls of active or inactive are those of the source. No cut-off for these calls is given here. Bounds are passed on as bounds.

Data set [1] has as its target T1, Polyunsaturated fatty acid 5-lipoxygenase (Homo sapiens) (UniProt P09917).
T1 sequence (whole entry): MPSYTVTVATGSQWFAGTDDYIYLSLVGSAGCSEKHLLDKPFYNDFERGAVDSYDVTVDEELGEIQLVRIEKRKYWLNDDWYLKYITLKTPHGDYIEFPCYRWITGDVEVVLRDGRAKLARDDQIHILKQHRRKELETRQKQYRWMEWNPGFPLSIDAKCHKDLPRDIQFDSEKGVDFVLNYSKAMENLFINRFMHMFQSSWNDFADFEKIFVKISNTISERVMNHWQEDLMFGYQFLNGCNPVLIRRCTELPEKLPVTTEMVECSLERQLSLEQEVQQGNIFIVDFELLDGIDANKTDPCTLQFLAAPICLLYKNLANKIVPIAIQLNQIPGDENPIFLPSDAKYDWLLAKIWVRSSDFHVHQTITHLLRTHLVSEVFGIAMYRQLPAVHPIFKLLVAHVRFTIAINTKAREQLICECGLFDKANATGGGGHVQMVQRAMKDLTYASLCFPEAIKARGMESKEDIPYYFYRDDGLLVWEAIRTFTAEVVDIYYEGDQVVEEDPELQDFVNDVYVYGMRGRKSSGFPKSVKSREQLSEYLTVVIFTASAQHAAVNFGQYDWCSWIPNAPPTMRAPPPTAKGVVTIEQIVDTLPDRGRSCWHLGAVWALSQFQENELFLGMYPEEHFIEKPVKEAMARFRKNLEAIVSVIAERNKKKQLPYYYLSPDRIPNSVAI
Briefly: Inhibition of human recombinant 5-lipoxygenase expressed in Escherichia coli BL21 assessed as residual activity by measuring enzyme product formation using arachidonic acid as substrate at 10 uM after 10 mins by RP-HPLC analysis. The gist of the method:
(§1)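 Human 5-LO expressed in E. coli BL21 (pT3-5LO), affinity-purified and used at once. 0.5 µg enzyme in 1 ml PBS/EDTA with 1 mM ATP preincubated with compound 5–10 min at 4 °C, then warmed 30 s at 37 °C. Reaction started with 2 mM CaCl₂ and AA (routinely 20 µM), with or without 1 µM 13(S)-HpODE. Run 10 min at 37 °C, stopped with ice-cold methanol, products analysed by HPLC. Washout: 10-fold dilution (10 to 1 µM).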

In data set [2] the test system is A549. Kind of data set: Cytotoxicity against human A549 cells assessed as cell viability at 10 uM after 16 hrs by MTT assay. In kind it is cell-based. Conditions: a549, 5 h, in the assay text read “5 hrs” for “16 hrs”. In outline:
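A549 cells plated at 4 × 10⁴ cells per well, incubated 16 h at 37 °C, 5% CO₂, then exposed to 10 µM compound or DMSO (≤0.3% final) for 5 h. MTT added for 4 h, formazan solubilized with SDS in 20 mM HCl, absorbance at 595 nm read relative to vehicle-treated cells.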

Data set [3] concerns the target T2, Prostaglandin E synthase (Homo sapiens, UniProt O14684).
T2 sequence (O14684 whole entry): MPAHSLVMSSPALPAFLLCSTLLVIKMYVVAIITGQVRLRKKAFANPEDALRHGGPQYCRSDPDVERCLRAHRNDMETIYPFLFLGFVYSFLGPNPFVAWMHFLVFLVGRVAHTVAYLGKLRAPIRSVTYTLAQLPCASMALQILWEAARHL
Briefly: Inhibition of mPGES-1 in human IL-1beta-stimulated A549 cell microsomes assessed as reduction of PGE2 formation from PGH2 after 15 mins. Also on record: species or system Microsome. In outline:
(§2)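 Microsomes from A549 cells stimulated 72 h with IL-1β (1 ng/ml), diluted to 50 µg/ml in 0.1 M potassium phosphate pH 7.4 with 2.5 mM glutathione. Preincubated with compound (1% DMSO final) 15 min at 4 °C. Reaction started with 20 µM PGH₂, run 1 min at 4 °C, stopped with FeCl₂/citric acid containing 11β-PGE₂; PGE₂ quantified. Mean of n = 3–5.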

Data set [4] concerns the target T3, Polyunsaturated fatty acid 5-lipoxygenase (Homo sapiens, UniProt P09917).
T3 sequence (P09917 whole entry): T1 sequence (whole entry)
Kind of data set: Inhibition of 5-lipoxygenase in A23187-stimulated human PMNL assessed as enzyme product formation preincubated 15 mins by RP-HPLC analysis in presence of exogenous arachidonic acid. In outline: (§3)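 Freshly isolated human PMNL (5 × 10⁶/ml PGC buffer: PBS pH 7.4, 1 mg/ml glucose, 1 mM CaCl₂) preincubated with compound 15 min at 37 °C. Stimulated with 2.5 µM A23187 plus exogenous AA for 10 min at 37 °C. Stopped with methanol, PGB₁ added as internal standard, lipoxygenase products analysed by HPLC. Mean of n = 3–5.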

Data set [5] addresses T3, Polyunsaturated fatty acid 5-lipoxygenase. Kind of data set: Inhibition of human recombinant 5-lipoxygenase expressed in Escherichia coli BL21 assessed as enzyme product formation using arachidonic acid as substrate after 10 mins by RP-HPLC analysis. The gist of the method: as §1
In data set [6] the target is T1, Polyunsaturated fatty acid 5-lipoxygenase (Homo sapiens). Kind of data set: Inhibition of 5-lipoxygenase in A23187-stimulated human PMNL assessed as residual activity by measuring enzyme product formation at 10 uM preincubated 15 mins by RP-HPLC analysis in presence of exogenous arachidonic acid. In outline: as §3
Data set [7] addresses T4, Prostaglandin E synthase (Homo sapiens) (UniProt O14684).
T4 sequence (whole entry): T2 sequence (O14684 whole entry)
Briefly: Inhibition of mPGES-1 in human IL-1beta-stimulated A549 cell microsomes assessed as residual activity by measuring reduction of PGE2 formation from PGH2 at 10 uM after 15 mins. The note with it: Microsome. The gist of the method: as §2

The term IC50 denotes the concentration that gives 50% inhibition. With `CCCCC(Sc1ccc(OCCCOc2ccc(Cl)cc2OC)cc1)C(=O)O` (stereo not drawn), the Activity was 59.2% in data set [1], “Non-toxic” in data set [2] and 79.3% in data set [6]. Moreover, the IC50 is 9.4 µM in data set [3], above 10 µM in data set [4] and above 10 µM in data set [5].
As to `CCCCC(Sc1ccc(OCCCOc2ccccc2C)cc1)C(=O)O` (stereo not drawn), the Activity is 58.3% in data set [1] and “Non-toxic” in data set [2]. In addition, the IC50 in data set [3] is 8.8 µM; in data set [4], 4.8 µM; in data set [5], above 10 µM.
`CCCCC(Sc1ccc(OCCCOc2ccccc2)cc1)C(=O)O` (stereo not drawn): the Activity is 69.4% in data set [1], “Non-toxic” in data set [2] and 81.9% in data set [7]. For the same compound, the values for the IC50 in data set [3], in data set [4] and in data set [5] were above 10 µM, 9.5 µM and above 10 µM, respectively.
For `CCCCC(Sc1ccc(OCCCOc2ccccc2OC)cc1)C(=O)O` (stereo not drawn), the Activity in data set [1] was 79.4%; in data set [2], “Non-toxic”; in data set [7] it was 88.3%; in data set [6], 57.4%. Moreover, the concentration for half-maximal inhibition (IC50) in data set [3], in data set [4] and in data set [5] was above 10 µM each time.
`CCCCC(Sc1ccc(OCCCOc2ccc3ncccc3c2)cc1)C(=O)O` (stereo not drawn): the figures for the Activity in data set [1], in data set [2] and in data set [6] were 59%, “Non-toxic” and 92.2%, respectively. The inhibition result in data set [7] is “inactive”. In addition, the half-maximal inhibitory concentration (IC50) in data set [3], in data set [4] and in data set [5] was above 10 µM throughout.
For the compound `CCCCC(Sc1ccc(OCCCOc2cccc(C(C)C)c2)cc1)C(=O)O` (stereo not drawn), the Activity result in data set [2] is given as “Non-toxic”. In addition, the values for the half-inhibitory concentration (IC50) in data set [3], in data set [4] and in data set [5] were 2.7 µM, 1.4 µM and 6 µM, respectively.
In the case of `Cc1cccc(OCCCOc2ccc(CCC(=O)O)cc2)c1C`, the Activity in data set [1] was 81.8%; in data set [2] it was “Non-toxic”; in data set [7], 83.9%; in data set [6], 80%. Besides, the IC50 in data set [3], in data set [4] and in data set [5] was above 10 µM in each case.
With `CCCCC(Sc1ccc(OCCCOc2cccc(C(F)(F)F)c2)cc1)C(=O)O` (stereo not drawn), the Activity entry in data set [2] is reported as “Non-toxic”. Besides, the 50% inhibitory concentration (IC50) in data set [3] was 2 µM; in data set [4], 1.6 µM; in data set [5], 9.8 µM.
On to `CCCCC(Cc1ccc(OCCCOc2cccc(C)c2C)cc1)C(=O)O` (stereo not drawn), for which the Activity in data set [1] is 70.8%; in data set [2], “Non-toxic”. Besides, the results for the IC50 in data set [3], in data set [4] and in data set [5] were 7.1 µM, 2 µM and above 10 µM, respectively.
Take `CCCC[C@@H](Sc1ccc(OCCCOc2cccc(C)c2C)cc1)C(=O)O`: in data set [2], the Activity result is given as “Non-toxic”. Besides, the IC50 was 4.2 µM in data set [3], 1.1 µM in data set [4] and 10 µM in data set [5].
Turning to `CCCCC(Sc1ccc(OCCCOc2cccc(C)c2)cc1)C(=O)O` (stereo not drawn), the Activity was 79.3% in data set [1], “Non-toxic” in data set [2] and 58% in data set [7]. In addition, the 50% inhibitory concentration (IC50) in data set [3] is above 10 µM; in data set [4], 4.8 µM; in data set [5], above 10 µM.
As for `CCCCC(Sc1ccc(OCCCOc2ccc(-c3ccccc3)cc2)cc1)C(=O)OCC` (stereo not drawn), the Activity in data set [1] is 83%; in data set [2] it was “Non-toxic”; in data set [6], 91.5%. Besides, the IC50 in data set [4] and in data set [5] was above 10 µM in each case.
With `CCCCC(Sc1ccc(OCCCOc2cccc(C)c2C)cc1)C(=O)O` (stereo not drawn), the Activity entry in data set [2] was “Non-toxic”. Also, the concentration for half-maximal inhibition (IC50) in data set [3] worked out at 2.9 µM; in data set [4], 3 µM; in data set [5], 8.8 µM.
Turning to `CCCC[C@H](Sc1ccc(OCCCOc2cccc(C)c2C)cc1)C(=O)O`, the Activity entry in data set [2] was “Non-toxic”. Moreover, the values for the half-inhibitory concentration (IC50) in data set [3], in data set [4] and in data set [5] were 4.6 µM, 2 µM and 8.2 µM, respectively.
On to `CCCCC(Sc1ccc(OCCCOc2ccccc2C(C)C)cc1)C(=O)O` (stereo not drawn), for which, in data set [2], the Activity result is given as “Non-toxic”. Also, the half-maximal inhibitory concentration (IC50) in data set [3] came out at 4.1 µM; in data set [4], 1.6 µM; in data set [5] it was 7.8 µM.
For the compound `CCCCC(Sc1ccc(OCCCOc2cccc(OC)c2)cc1)C(=O)O` (stereo not drawn), the figures for the Activity in data set [1], in data set [2] and in data set [7] were 67.7%, “Non-toxic” and 59.1%, respectively. Further, the half-inhibitory concentration (IC50) is above 10 µM in data set [3], 4.8 µM in data set [4] and above 10 µM in data set [5].
For `CCCCC(Sc1ccc(OCCCOc2cccc3c2CCCC3)cc1)C(=O)OCC` (stereo not drawn), the results for the Activity in data set [1], in data set [2] and in data set [6] were 79.4%, “Non-toxic” and 87.4%, respectively. In addition, the concentration for half-maximal inhibition (IC50) in data set [4] and in data set [5] was above 10 µM each time.
Take `CCCC/C(=C\c1ccc(OCCCOc2cccc(C)c2C)cc1)C(=O)O`: the Activity in data set [1] is 88.9%; in data set [2] it was “Non-toxic”; in data set [7], 28.3%. The IC50 was above 10 µM in data set [3], 1.6 µM in data set [4] and above 10 µM in data set [5].
On to `CCCCC(Sc1ccc(OCCCOc2ccc3ncccc3c2)cc1)C(=O)OCC` (stereo not drawn), for which the Activity was 68.3% in data set [1], “Non-toxic” in data set [2] and 83.9% in data set [7]. In addition, the IC50 in data set [3] was above 10 µM; in data set [4], 0.8 µM; in data set [5] it was above 10 µM.
For `CCCCC(Sc1ccc(OCCCOc2ccc(C)cc2)cc1)C(=O)O` (stereo not drawn), the values for the Activity in data set [1] and in data set [2] were 67.6% and “Non-toxic”, respectively. Further, the IC50 is 9.3 µM in data set [3], 5.2 µM in data set [4] and above 10 µM in data set [5].
`Cc1cccc(OCCCOc2ccc(SCC(=O)O)cc2)c1C`: the Activity was 72.4% in data set [1], “Non-toxic” in data set [2], 75.4% in data set [7] and 69.6% in data set [6]. In addition, the IC50 in data set [3], in data set [4] and in data set [5] was above 10 µM throughout.
